From ChEMBL document CHEMBL1141140, “Antifungal agents. 11. N-substituted derivatives of 1-[(aryl)(4-aryl-1H-pyrrol-3-yl)methyl]-1H-imidazole: synthesis, anti-Candida activity, and QSAR studies” (2005)
≈ marks a conversion by molar mass, not a printed value.

Experiments:
[1] = test system: Candida albicans; assay: Ratio of the in vitro minimal inhibitory to that of bifonazole against Candida albicans (MIC(compound)/MIC(bifonazole)); format: functional
Procedure, shortened: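 Broth microdilution per NCCLS M27-A2 against 12 Candida albicans strains (AIDS oropharyngeal, HIV vulvovaginitis isolates, ATCC 24433 and 20891, lab strains 3153 and CA2). Inoculum ~10^4 cells/mL in RPMI 1640, pH 7.0; DMSO stocks 6.4 mg/mL, twofold dilutions 0.016–64 μg/mL; read at 24 h, 28 °C, no visible growth. Mean MIC over strains converted to μmol/mL, divided by bifonazole MIC.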

[2] = test system: Candida albicans; assay: In vitro concentration causing 90% inhibition of Candida albicans with percentage of resistant strains %R = 33.33 (MIC > 64 ug/mL) at a range of 0.125-2 ug/mL; format: functional
[3] = test system: Candida albicans; assay: In vitro minimal inhibitory concentration against Candida albicans with percentage of resistant strains %R = 33.33 (MIC > 64 ug/mL) at a range of 0.125-2 ug/mL; format: functional
[4] = test system: Candida albicans; assay: In vitro concentration causing 50% inhibition of Candida albicans with percentage of resistant strains %R = 33.33 (MIC > 64 ug/mL) at a range of 0.125-2 ug/mL; format: functional
[5] = test system: Candida albicans; assay: In vitro concentration causing 50% inhibition of Candida albicans with percentage of resistant strains %R = 0 (MIC > 64 ug/mL) at a range of 0.016-0.5 ug/mL; format: functional
[6] = test system: Candida albicans; assay: In vitro concentration causing 90% inhibition of Candida albicans with percentage of resistant strains %R = 0 (MIC > 64 ug/mL) at a range of 0.016-0.5 ug/mL; format: functional
[7] = test system: Candida albicans; assay: In vitro minimal inhibitory concentration against Candida albicans with percentage of resistant strains %R = 0 (MIC > 64 ug/mL) at a range of 0.016-0.5 ug/mL; format: functional
[8] = test system: Candida albicans; assay: In vitro minimal inhibitory concentration against Candida albicans with percentage of resistant strains %R = 41.6 (MIC > 64 ug/mL) at a range of 0.062-0.125 ug/mL; format: functional
[9] = test system: Candida albicans; assay: In vitro concentration causing 90% inhibition of Candida albicans with percentage of resistant strains %R = 41.6 (MIC > 64 ug/mL) at a range of 0.062-0.125 ug/mL; format: functional
[10] = test system: Candida albicans; assay: In vitro concentration causing 50% inhibition of Candida albicans with percentage of resistant strains %R = 41.6 (MIC > 64 ug/mL) at a range of 0.062-0.125 ug/mL; format: functional
[11] = test system: Candida albicans; assay: In vitro concentration causing 90% inhibition of Candida albicans with percentage of resistant strains %R = 33.3 (MIC > 64 ug/mL) at a range of 0.25-32 ug/mL
[12] = test system: Candida albicans; assay: In vitro minimal inhibitory concentration against Candida albicans with percentage of resistant strains %R = 33.3 (MIC > 64 ug/mL) at a range of 0.25-32 ug/mL
[13] = test system: Candida albicans; assay: In vitro concentration causing 50% inhibition of Candida albicans with percentage of resistant strains %R = 33.3 (MIC > 64 ug/mL) at a range of 0.25-32 ug/mL
[14] = test system: Candida albicans; assay: In vitro concentration causing 90% inhibition of Candida albicans with percentage of resistant strains %R = 0 (MIC > 64 ug/mL) at a range of 0.062-0.5 ug/mL; format: functional
[15] = test system: Candida albicans; assay: In vitro minimal inhibitory concentration against Candida albicans with percentage of resistant strains %R = 0 (MIC > 64 ug/mL) at a range of 0.062-0.5 ug/mL; format: functional
[16] = test system: Candida albicans; assay: In vitro concentration causing 50% inhibition of Candida albicans with percentage of resistant strains %R = 0 (MIC > 64 ug/mL) at a range of 0.062-0.5 ug/mL; format: functional
[17] = test system: Candida albicans; assay: In vitro concentration causing 50% inhibition of Candida albicans with percentage of resistant strains %R = 41.66 (MIC > 64 ug/mL) at a range of 0.25-4 ug/mL; format: functional
[18] = test system: Candida albicans; assay: In vitro minimal inhibitory concentration against Candida albicans with percentage of resistant strains %R = 41.66 (MIC > 64 ug/mL) at a range of 0.25-4 ug/mL; format: functional
[19] = test system: Candida albicans; assay: In vitro concentration causing 90% inhibition of Candida albicans with percentage of resistant strains %R = 41.66 (MIC > 64 ug/mL) at a range of 0.25-4 ug/mL; format: functional

With `Cc1ccc(C(c2ccn(-c3ccc(F)cc3)c2)n2ccnc2)cc1` (configuration not stated) the Ratio [1] was 3.1.
With `Clc1ccc(C(c2c[nH]cc2-c2ccc(-c3ccccc3)cc2)n2ccnc2)c(Cl)c1` (configuration not stated) the Ratio [1] was 4.3.
In the case of `CCn1cc(-c2ccc(Cl)c(Cl)c2)c(C(c2ccc(C)cc2)n2ccnc2)c1` (configuration not stated), the MIC90 [2] is reported as 2 µg/mL (≈ 4.87 µM), the MIC [3] is reported as 2.18 µg/mL (≈ 5.31 µM) and the MIC50 [4] is reported as 2 µg/mL (≈ 4.87 µM). The Ratio [1] was 0.47.
`Fc1ccc(-n2ccc(C(c3ccccc3)n3ccnc3)c2)cc1` (configuration not stated) was tested, and the Ratio [1] was 4.1.
In the case of `Nc1ccc(-c2c[nH]cc2C(c2ccc(Cl)cc2Cl)n2ccnc2)cc1` (configuration not stated), the Ratio [1] is reported as 28.
`Fc1ccc(C(c2ccn(-c3ccc(F)cc3)c2)n2ccnc2)cc1` (configuration not stated) showed a Ratio [1] of 1.4.
With `C=CCn1cc(-c2ccc(Cl)cc2)c(C(c2ccc(Cl)cc2Cl)n2ccnc2)c1` (configuration not stated) the MIC90 [2] was 2 µg/mL (≈ 4.52 µM), the MIC [3] was 0.73 µg/mL (≈ 1.65 µM) and the MIC50 [4] was 0.5 µg/mL (≈ 1.13 µM). For the same molecule, the Ratio [1] was 0.15.
With `c1ccc(-c2c[nH]cc2C(c2ccc3ccccc3c2)n2ccnc2)cc1` (configuration not stated) the Ratio [1] was 3.8.
Molecule `Fc1ccc(C(c2ccn(-c3ccc(Cl)cc3)c2)n2ccnc2)cc1` (configuration not stated) has a Ratio [1] of 2.8.
`COc1ccc(C(Cc2cccc(-n3cccc3)c2)n2ccnc2)cc1` (configuration not stated) gave a Ratio [1] of 45.
`C=Cn1cc(-c2ccc(Cl)cc2)c(C(c2ccccc2)n2ccnc2)c1` (configuration not stated) showed an MIC50 [5] of 0.032 µg/mL (≈ 0.0889 µM), an MIC90 [6] of 0.25 µg/mL (≈ 0.695 µM) and an MIC [7] of 0.125 µg/mL (≈ 0.347 µM). The Ratio [1] was 0.031.
In the case of `Clc1ccc(C(c2c[nH]cc2-c2ccc(-n3cccc3)cc2)n2ccnc2)c(Cl)c1` (configuration not stated), the Ratio [1] is reported as 1.3.
Work on `Cn1cc(-c2ccc(Cl)cc2)c(C(c2ccccc2)n2ccnc2)c1` (configuration not stated) yielded an MIC [8] of 0.097 µg/mL (≈ 0.279 µM), an MIC90 [9] of 0.125 µg/mL (≈ 0.359 µM) and a Ratio [1] of 0.025. The MIC50 [10] was 0.062 µg/mL (≈ 0.178 µM).
In the case of `CSc1ccc(-c2c[nH]cc2C(c2ccc(Cl)cc2Cl)n2ccnc2)cc1` (configuration not stated), the Ratio [1] is reported as 2.8.
`C=CCn1cc(-c2ccc(Cl)cc2)c(C(c2ccccc2)n2ccnc2)c1` (configuration not stated) was tested, and the MIC50 [5] was 0.016 µg/mL (≈ 0.0428 µM), the MIC90 [6] was 0.25 µg/mL (≈ 0.669 µM) and the MIC [7] was 0.082 µg/mL (≈ 0.219 µM). It also gave a Ratio [1] of 0.019.
In the case of `Cc1ccc(C(c2ccn(-c3ccc(Cl)cc3)c2)n2ccnc2)cc1` (configuration not stated), the Ratio [1] is reported as 1.1.
With `Clc1ccc(C(c2ccn(-c3ccc(Cl)cc3)c2)n2ccnc2)cc1` (configuration not stated) the Ratio [1] was 7.3.
For `Clc1ccc(-c2cn(CC3CC3)cc2C(c2ccccc2)n2ccnc2)cc1` (configuration not stated), the MIC50 [5] was 0.016 µg/mL (≈ 0.0412 µM), the MIC90 [6] was 0.125 µg/mL (≈ 0.322 µM) and the MIC [7] was 0.111 µg/mL (≈ 0.286 µM). For the same molecule, the Ratio [1] was 0.025.
`CCn1cc(-c2ccc(Cl)cc2)c(C(c2ccccc2)n2ccnc2)c1` (configuration not stated) was tested, and the MIC90 [11] was 8 µg/mL (≈ 22.1 µM), the MIC [12] was 5.59 µg/mL (≈ 15.4 µM) and the MIC50 [13] was 1 µg/mL (≈ 2.76 µM). For the same molecule, the Ratio [1] was 0.11.
`CC(C)=CCn1cc(-c2ccc(Cl)cc2)c(C(c2ccccc2)n2ccnc2)c1` (configuration not stated) showed an MIC90 [14] of 0.5 µg/mL (≈ 1.24 µM), an MIC [15] of 0.194 µg/mL (≈ 0.483 µM) and an MIC50 [16] of 0.065 µg/mL (≈ 0.162 µM). The Ratio [1] was 0.043.
Molecule `N#Cc1ccc(-c2c[nH]cc2C(c2ccc(Cl)cc2Cl)n2ccnc2)cc1` (configuration not stated) has a Ratio [1] of 4.3.
With `CCn1cc(-c2ccc(Cl)cc2Cl)c(C(c2ccccc2)n2ccnc2)c1` (configuration not stated) the MIC50 [17] was 1 µg/mL (≈ 2.52 µM), the MIC [18] was 1.46 µg/mL (≈ 3.68 µM) and the MIC90 [19] was 2 µg/mL (≈ 5.05 µM). For the same molecule, the Ratio [1] was 0.33.
`Clc1ccc(-n2ccc(C(c3ccccc3)n3ccnc3)c2)cc1` (configuration not stated) gave a Ratio [1] of 0.7.
`c1ccc(C(c2ccc(-n3cccc3)cc2)n2ccnc2)cc1` (configuration not stated) gave a Ratio [1] of 6.8.
Molecule `CC(Cc1ccc(N)cc1)n1ccnc1.COc1ccccc1` (configuration not stated) has a Ratio [1] of 1.4.
